# Published values gathered from unrelated publications.
# Each line is one published result; the experiments were not run side by side.
# ADRA1B: Alpha-1B adrenergic receptor (ADRA1B, Homo sapiens, UniProt P35368)
# PARP3: Protein mono-ADP-ribosyltransferase PARP3 (PARP3, Homo sapiens, UniProt Q9Y6F1)
# Mapk1: Mitogen-activated protein kinase 1 (Mapk1, Mus musculus, UniProt P63085)
# MMP1: Interstitial collagenase (MMP1, Homo sapiens, UniProt P03956)
SMILES,target,test,system,conditions,inhibition
CCCNc1nc2ccccc2n1Cc1ccc(Cl)cc1,ADRA1B,ligand displacement,,10 µM,16.1%
O=C1CCCc2c(O)cccc2N1,PARP3,"enzyme activity, inhibitor",,10 µM,0%
CN(C)C1CCN(CC#Cc2nn(C3CCCC3)c3nc(NCc4ccccc4)ncc23)C1 (centres unmarked),"Macrophage colony-stimulating factor 1 receptor (CSF1R, Homo sapiens, UniProt P07333)","enzyme activity, inhibitor, FRET",,1 µM,82%
Oc1cccc(Nc2nc(-c3ccc(F)cc3F)cs2)c1,ADRA1B,cell-free assay,,10 µM,16.4%
Cn1cnc(Br)c1C1=CN(c2ncnc3[nH]cnc23)CCS1,"Myosin-IIIa (MYO3A, Homo sapiens, UniProt Q8NEV4)","enzyme activity, inhibitor, radiometric",,2 µM,29.9%
CCN(CC)CCNC(=O)c1c(C)[nH]c(/C=C2\C(=O)Nc3ccc(F)cc32)c1C,Mapk1,"enzyme activity, inhibitor",,0.3 µM,-16%
O=C1C=Cc2occ(C(=O)c3ccccc3)c2C1=O,MMP1,"enzyme activity, inhibitor",,100 µM,≤ 0%
O=C1CCCc2ccc(F)cc2N1,PARP3,"enzyme activity, inhibitor",,10 µM,0%
COc1cc(NC(C)=O)c(Cl)cc1C(=O)Nc1nccs1,ADRA1B,cell-free assay,,10 µM,4.3%
COc1cc(CCN2CCN(CCCc3ccccc3)CC2)ccc1O,"Sodium-dependent dopamine transporter (Slc6a3, Mus musculus, UniProt Q61327)","ligand displacement, radioligand",,"10 µM, cell membranes",20%
CCN1CCN(Cc2ccc(NC(=O)c3ccc(C)c(Oc4ccnc5[nH]ccc45)c3)cc2C(F)(F)F)CC1,"Microtubule-associated serine/threonine-protein kinase 4 (MAST4, Homo sapiens, UniProt O15021)","target engagement in cells, inhibitor, chemoproteomics",Huh-7,1 µM,-11.5%
Ic1cccc2cnccc12,"ADP-ribosyl cyclase/cyclic ADP-ribose hydrolase 1 (CD38, Homo sapiens, UniProt P28907)","enzyme activity, inhibitor",,10 µM,0%
O=C1CCNC(=O)c2cc(Cl)c(Cl)cc21,PARP3,"enzyme activity, inhibitor",,10 µM,85%
Cc1ccc(Nc2nccc(N(C)c3ccc4c(C)n(C)nc4c3)n2)cc1S(N)(=O)=O,Mapk1,"enzyme activity, inhibitor",,0.3 µM,-2%
CNC(=O)c1cc2c(Oc3ccc(NC(=O)C4(C(=O)Nc5ccc(F)cc5)CC4)cc3)ccnc2cc1OC,"Hepatocyte growth factor receptor (MET, Homo sapiens, UniProt P08581)","enzyme activity, inhibitor, radiometric",,1 µM,99%
O=C(O)c1ncccc1O,MMP1,"enzyme activity, inhibitor, fluorescence",,1 mM,~50%
CC/C(=N\NC(=O)NCc1cccc(O)c1)c1ccc(O)c(C)c1O,"cAMP-dependent protein kinase catalytic subunit gamma (PRKACG, Homo sapiens, UniProt P22612)","enzyme activity, inhibitor",,0.1 µM,91%
